Published values of several laboratories.
Lines come from different studies, so protocols differ.
FLT3: Receptor-type tyrosine-protein kinase FLT3 (FLT3, Homo sapiens, UniProt P36888)
FLT3 R834Q: Receptor-type tyrosine-protein kinase FLT3 (FLT3, Homo sapiens, UniProt P36888, R834Q)
FLT3 ITD: Receptor-type tyrosine-protein kinase FLT3 (FLT3, Homo sapiens, UniProt P36888, ITD)
FLT3 D835Y: Receptor-type tyrosine-protein kinase FLT3 (FLT3, Homo sapiens, UniProt P36888, D835Y)
FLT3 D835H: Receptor-type tyrosine-protein kinase FLT3 (FLT3, Homo sapiens, UniProt P36888, D835H)
FLT3 N841I: Receptor-type tyrosine-protein kinase FLT3 (FLT3, Homo sapiens, UniProt P36888, N841I)
FLT3 autoinhibited: Receptor-type tyrosine-protein kinase FLT3, autoinhibited (FLT3, Homo sapiens, UniProt P36888)
FLT3 F691L/ITD: Receptor-type tyrosine-protein kinase FLT3 (FLT3, Homo sapiens, UniProt P36888, F691L/ITD)

Structure (SMILES)	target	assay	conditions	endpoint	value
CCN(CC)CCNC(=O)c1c(C)[nH]c(/C=C2\C(=O)Nc3ccc(F)cc32)c1C	FLT3	enzyme activity, inhibitor	1 µM	remaining activity	1%
Cc1cc(NC(=O)c2cccc3cc(-c4cccc5[nH]nc(N)c45)ccc23)ccc1F	FLT3	enzyme activity, inhibitor	0.1 µM	activity vs control	109%
CC1CCCN1c1nccc(-c2cnn3ncccc23)n1 (centres unmarked)	FLT3 R834Q	binding	1 µM	remaining binding	100%
Cc1cnc(-c2ccc(-c3ccc(NC(=O)Nc4c(F)cc(F)cc4F)cc3F)c3c2C(=O)NC3)[nH]1	FLT3 ITD	enzyme activity, inhibitor	1 µM, 90 min	activity vs control	1.6%
C[S+]([O-])c1ccc(-c2nc(-c3ccncc3)c(-c3ccc(F)cc3)[nH]2)cc1 (centres unmarked)	FLT3	cell-free assay	0.5 µM	remaining signal	91.5%
Fc1cccc(-n2cnc3c(NCc4nc5c(F)c(F)ccc5[nH]4)nc(N4CCOCC4)nc32)c1	FLT3 D835Y	binding, competition with immobilised ligand	10 µM	binding vs control	41%
Cc1[nH]c(/C=C2\C(=O)Nc3ccc(F)cc32)c(C)c1C(=O)N[C@H]1CCN(C(=O)N(C)C)C1	FLT3	enzyme activity, inhibitor	1 µM	remaining activity	2%
COc1ccc(COc2ccc(Cc3cnc(N)nc3N)cc2OC)cc1	FLT3	cell-free assay	0.5 µM	remaining signal	103%
O=C(Nc1cnn(-c2csc(C(=O)NC3COC3)c2)c1)Nc1ccccc1Cl	FLT3	enzyme activity, inhibitor	5 µM	remaining activity	89.7%
Cc1ccc(Nc2nccc(N(C)c3ccc4c(C)n(C)nc4c3)n2)cc1S(N)(=O)=O	FLT3	enzyme activity, inhibitor	0.5 µM	remaining activity	40.7%
Cc1cnc(Nc2ccc(C(=O)N3CCC(N4CCCC4)CC3)cc2)nc1-c1cc2ccccc2s1	FLT3 D835H	binding, competition with immobilised ligand	1 µM	remaining binding	1.1%
NS(=O)(=O)c1cc(NC(=O)Cc2ccccc2)ccc1Oc1cccc(Cl)c1	FLT3	cell-free assay, competition with immobilised ligand	1 µM	remaining binding	100%
CN(C)c1nccc(-c2cnc3ncccn23)n1	FLT3 D835Y	binding	1 µM	remaining binding	78%
CN([C@@H]1CCc2c(CC(=O)O)c3cc(S(C)(=O)=O)ccc3n2C1)S(=O)(=O)c1ccc(F)cc1	FLT3 N841I	cell-free assay, competition with immobilised ligand	1 µM	remaining binding	100%
COc1cc(Cl)c(C(=O)N[C@@H](CN[C@H]2CC[C@@H](N)CC2)Cc2ccc(C#N)cc2)cc1-c1ccc(CN[C@H](C)c2ccc(C)cc2)o1	FLT3	enzyme activity, inhibitor	1 µM	remaining activity	103%
C[C@H]1CCN(c2nccc(-c3cnn4ncccc34)n2)C1	Receptor-type tyrosine-protein kinase FLT3 (FLT3, Homo sapiens, UniProt P36888, D835V)	binding	1 µM	remaining binding	53%
O=C(c1ccc(Nc2ncc(Cl)c(-c3ccc(Cl)s3)n2)cc1)N1CCC(N2CCCC2)CC1	FLT3 D835Y	binding, competition with immobilised ligand	1 µM	remaining binding	1.1%
F[C@@H]1CCN(c2nccc(-c3cnn4ncccc34)n2)C1	FLT3	binding	1 µM	remaining binding	81%
O=C(c1ccc(Nc2ncc(Cl)c(-c3cc4ccccc4s3)n2)cc1)N1CCC(N2CCCC2)CC1	FLT3 ITD	binding, competition with immobilised ligand	1 µM	remaining binding	6.2%
CC(C)(C)c1nc2c(s1)c1nc(N)ncc1c1ccc(NS(=O)(=O)c3c(F)cccc3F)c(F)c12	FLT3	enzyme activity, inhibitor, radiometric	1 µM	remaining activity	104%
CCCCN(CCCC)C(=O)CN1C[C@H](c2cc(OC)c3c(c2)OCO3)[C@@H](C(=O)O)[C@@H]1CC(C)(C)CCC	FLT3 autoinhibited	cell-free assay, competition with immobilised ligand	1 µM	remaining binding	76%
CCN(CC)CCNC(=O)c1c(C)[nH]c(/C=C2\C(=O)Nc3ccc(F)cc32)c1C	FLT3	cell-free assay	0.5 µM	remaining signal	2.71%

Structure (SMILES)	target	assay	conditions	endpoint	value
Nc1ncnc2occ(-c3ccc(NC(=O)Nc4cc(C(F)(F)F)ccc4F)cc3)c12	FLT3 F691L/ITD	cell-free assay, inhibitor	20 µM	remaining signal	6.5%
CC(C)c1ccc(NC(=O)c2cccs2)c(-c2nc3ccccc3[nH]c2=O)c1	FLT3	enzyme activity, inhibitor	1 µM	activity vs control	51%
Cc1ccc(NC(=O)c2ccc(C)c(C(F)(F)F)c2)cc1C#Cc1nn(C2CCC(O)CC2)c2ncnc(N)c12 (centres unmarked)	FLT3 D835Y	enzyme activity, inhibitor	10 µM	remaining activity	118%
N[C@@H]1CCN(c2nccc(-c3cnn4ncccc34)n2)C1	FLT3 autoinhibited	binding	1 µM	remaining binding	100%
CCS(=O)(=O)c1cc2cc(C[C@@](O)(CC(C)(C)c3ccc(F)cc3C(N)=O)C(F)(F)F)[nH]c2cn1	Receptor-type tyrosine-protein kinase FLT3 (FLT3, Homo sapiens, UniProt P36888, D835V/ITD)	cell-free assay, competition with immobilised ligand	1 µM	remaining binding	73%
CCCOc1ccc(OC)c(F)c1C(=O)c1ccc(C(=O)N[C@@H]2CNC[C@H]2NC(=O)c2ccc3[nH]ncc3c2)cc1	FLT3 D835Y	enzyme activity, inhibitor	10 µM	remaining activity	12%
O=C(NCCCN1CCOCC1)c1ccc(Nc2nccc(-c3cc4ccccc4s3)n2)cc1	FLT3 autoinhibited	binding, competition with immobilised ligand	1 µM	remaining binding	67%
COc1ncc2cc3ccccc3nc2c1C#N	FLT3	cell-free assay, competition with immobilised ligand	5 µM	remaining binding	91%
O=C(c1ccc(Nc2nccc(-c3cc4ccccc4s3)n2)cc1)N1CCC(N2CCCC2)CC1	Receptor-type tyrosine-protein kinase FLT3 (FLT3, Homo sapiens, UniProt P36888, K663Q)	binding, competition with immobilised ligand	1 µM	remaining binding	37%
C[C@H](c1ccnc(Nc2nc3ccc(-c4cc(N(C)C)ncn4)cc3[nH]2)c1)N1CCN(C(=O)CC(F)(F)F)CC1	FLT3	cell-free assay, competition with immobilised ligand	0.1 µM	remaining binding	67%
CN(C)C1CCN(CC#Cc2nn(C3CCCC3)c3nc(NCc4ccccc4)ncc23)C1 (centres unmarked)	FLT3	enzyme activity, inhibitor, FRET	10 µM	inhibition	59%
CCCOc1ccc([C@H]2[C@H](C(=O)O)[C@@H](c3ccc4c(c3)OCO4)CN2CC(=O)Nc2c(CC)cccc2CC)cc1	FLT3 N841I	cell-free assay, competition with immobilised ligand	1 µM	remaining binding	93%
c1cnn2ncc(-c3ccnc(N4CCC45COC5)n3)c2c1	FLT3 D835Y	binding	1 µM	remaining binding	62%
Oc1cccc(-c2nc(N3CCOCC3)c3oc4ncccc4c3n2)c1	FLT3	cell-free assay	0.5 µM	remaining signal	87.1%
CC(=O)Nc1c(C(C)=O)c(=O)n(C)c2nc(-c3ccc(Cl)cc3Cl)c(-c3ccc(Cl)cc3)cc12	FLT3 F691L/ITD	cell-free assay, competition with immobilised ligand	1 µM	remaining binding	100%
Cc1cnc(NC2CCOCC2)nc1-n1cnc(C(=O)NC(CN)c2cc(F)cc(Cl)c2)c1 (centres unmarked)	FLT3	enzyme activity, inhibitor, radiometric	1 µM	remaining activity	94%
O=C(NCCCN1CCOCC1)c1ccc(Nc2ncc(Cl)c(-c3ccc(Cl)s3)n2)cc1	FLT3 D835H	binding, competition with immobilised ligand	1 µM	remaining binding	3.1%
CN(CCCC(F)(F)F)c1nccc(-c2cnn3ncccc23)n1	FLT3 D835H	binding	1 µM	remaining binding	96%
N#CCCc1ccc2c(c1)-c1[nH]c3ccc([N+](=O)[O-])cc3c1CC(=O)N2	FLT3	cell-free assay	0.5 µM	remaining signal	15.1%
Cc1ccc(C(=O)Nc2ccc(CN3CCN(C)CC3)c(C(F)(F)F)c2)cc1C#Cc1cnc2cccnn12	FLT3 R834Q	enzyme activity, inhibitor	23.5 nM	remaining activity	5%
O=C(c1cc2cc(O)ccc2[nH]1)c1cc2cc(O)ccc2[nH]1	FLT3	cell-free assay	0.5 µM	remaining signal	3.53%
Cc1ccc(C(=O)NCc2ccsc2)cc1C#Cc1cn(C(C)C)c2ncnc(N)c12	FLT3	enzyme activity, inhibitor	1 µM	activity vs control	80%
